Activity calls are given as the source filed them. The calls are words filed in the database; no cut-off is given here.
Key:
HepG2 [1] = test: Induction of apoptosis in human HepG2 cells assessed as necrotic cells at 4 uM incubated for 24 hrs by annexin V-FITC and PI staining based flow cytometry analysis (reference value: 0.8 %); assay type: functional
Outline: (§1)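 Cells seeded at 2×10^5 per well and treated 24 h with 1.0, 2.0 or 4.0 µM, or DMSO. Harvested, washed twice in cold PBS, resuspended at 1×10^5 cells/mL in buffer. Stained with Annexin V-FITC plus propidium iodide for 15 min at room temperature in the dark, then analysed by flow cytometry.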

RAW264.7 [2] = test: Inhibition of NF-kappaB in mouse RAW264.7 cells assessed as reduction in LPS-induced p38 phosphorylation at 1 to 4 uM incubated for 1 hr followed by LPS stimulation and measured after 30 mins by Western blot analysis; assay type: cell-based; settings: dose 1-4 µM
Outline: (§2)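 RAW264.7 incubated 1 h with compound (1.0, 2.0, 4.0 µM), then LPS 1.0 µg/mL for 30 min before extraction. Lysates blotted to nitrocellulose and probed overnight at 4 °C for total and phospho forms of p65, IκBα, Akt, ERK1/2, JNK and p38; secondary antibody 2 h at room temperature. ECL detection, normalized to GAPDH, mean ± SD of triplicate tests.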

SMMC-7721 [3] = test: Induction of apoptosis in human SMMC-7721 cells incubated for 24 hrs by annexin V-FITC and PI staining based flow cytometry analysis; assay type: functional, cell-based; settings: dose 1-4 µM; outline: as §1
RAW264.7 [4] = test: Inhibition of NF-kappaB in mouse RAW264.7 cells assessed as reduction in LPS-induced JNK phosphorylation at 1 to 4 uM incubated for 1 hr followed by LPS stimulation and measured after 30 mins by Western blot analysis; assay type: cell-based; settings: dose 1-4 µM; outline: as §2
RAW264.7 [5] = test: Inhibition of NF-kappaB in mouse RAW264.7 cells assessed as reduction in LPS-induced p65 nuclear translocation at 4 uM pretreated with LPS for 15 mins followed by compound addition and measured after 2 hrs by DAPI staining based fluorescence microscopy; settings: time 135.0 min
RAW264.7 [6] = test: Inhibition of NF-kappaB in mouse RAW264.7 cells assessed as reduction in LPS-induced p65 nuclear translocation at 4 uM pretreated with LPS for 15 mins followed by compound addition and measured after 2 hrs by DAPI staining based fluorescence microscopy; assay type: cell-based; settings: time 135.0 min
Outline: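 RAW264.7 exposed to LPS (1 µg/mL) for 15 min, then 4.0 µM compound for 2 h. Fixed at room temperature and blocked with 3% BSA. Anti-p65 (1:200) overnight at 4 °C, then secondary (1:200) for 30 min at room temperature. Nuclei stained with DAPI for 15 min; imaged on a high-content fluorescence system. Repeated three times.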

RAW264.7 [7] = test: Cytotoxicity against mouse RAW264.7 cells assessed as reduction in cell viability at 5 uM incubated for 24 hrs by MTT assay; assay type: cell-based; settings: raw264.7, 24 h
HepG2 [8] = test: Induction of apoptosis in human HepG2 cells assessed as early apoptotic cells at 4 uM incubated for 24 hrs by annexin V-FITC and PI staining based flow cytometry analysis (reference value: 0.2 %); assay type: functional; outline: as §1
SMMC-7721 [9] = test: Cytotoxicity against human SMMC-7721 cells assessed as reduction in cell viability incubated for 24 hrs by MTT assay; assay type: functional, cell-based; settings: SMMC-7721, 24 h
Outline: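 Cells kept at 37 °C in 5% CO₂. HepG2 grown in DMEM with 10% serum; HHL-5, LO2 and SMMC-7721 in 1640 medium with 10% serum. Seeded, grown 24 h, then exposed 24 h to 10, 5, 2.5, 1.25, 0.625 and 0.3125 µg/mL. MTT (5 mg/mL) added for 4 h at 37 °C; formazan dissolved in DMSO, OD read at 570 nm. IC50 averaged from three replicates.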

SMMC-7721 [10] = test: Induction of apoptosis in human SMMC-7721 cells assessed as late apoptotic cells at 1 uM incubated for 24 hrs by annexin V-FITC and PI staining based flow cytometry analysis (reference value: 5.4 %); assay type: functional; outline: as §1
RAW264.7 [11] = test: Antiinflammatory activity against mouse RAW264.7 cells assessed as LPS-induced IL-6 at 5 uM pretreated for 2 hrs followed by LPS stimulation and measured after 22 hrs by ELISA relative to control (reference value: 0 %); assay type: functional; settings: time 24 hrs
SMMC-7721 [12] = test: Induction of apoptosis in human SMMC-7721 cells assessed as necrotic cells at 4 uM incubated for 24 hrs by annexin V-FITC and PI staining based flow cytometry analysis (reference value: 1 %); assay type: functional; outline: as §1
HepG2 [13] = test: Induction of apoptosis in human HepG2 cells assessed as viable cells at 4 uM incubated for 24 hrs by annexin V-FITC and PI staining based flow cytometry analysis (reference value: 94.2 %); assay type: functional; settings: read-out: Activity; outline: as §1
HepG2 [14] = test: Induction of apoptosis in human HepG2 cells assessed as early apoptotic cells at 1 uM incubated for 24 hrs by annexin V-FITC and PI staining based flow cytometry analysis (reference value: 0.2 %); assay type: functional; outline: as §1

Cl.NC1=NC(c2cccc(F)c2)C2=C(N1)/C(=C/c1cccc(F)c1)CN(S(=O)(=O)c1ccc(C(F)(F)F)cc1)C2 (centres undefined)
Activity (HepG2 [1]): 1.2%
inhibition (RAW264.7 [2]): Active
Activity (SMMC-7721 [3]): Dose-dependent effect
inhibition (RAW264.7 [4]): Active
inhibition (RAW264.7 [5]): Active
inhibition (RAW264.7 [6]): Active
Activity (RAW264.7 [7]): Non-Toxic
Activity (HepG2 [8]): 49.8%
IC50 (SMMC-7721 [9]): 2400 nM
Activity (SMMC-7721 [10]): 15.1%
inhibition at 5 µM (RAW264.7 [11]): 86.8%
Activity (SMMC-7721 [12]): 12.9%
viability at 4 µM (HepG2 [13]): 30.6%
Activity (HepG2 [14]): 53.4%
